Measured values as given in ChEMBL document CHEMBL1156649, “Benzoic acid derivatives from Piper species and their antiparasitic activity” (J Nat Prod, 2008).
In brackets after ≈: the same amount, converted by molar mass.

Assays:
Assay type in all cases: functional, organism-based
Leishmania amazonensis = experiment: Antileishmanial activity against Leishmania amazonensis PH8 promastigotes
Summary of the method: (§1)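 Promastigotes grown at 28 °C in stationary culture, seeded at 1 × 10^4 per 100 µL well in RPMI 1640-based Leishmania medium. DMSO-dissolved samples added to give 100 µg/mL final and serial dilutions. IC50 = concentration causing 50% reduction in parasite viability. Pentamidine (10 µg/mL) positive control.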

Leishmania braziliensis = experiment: Antileishmanial activity against Leishmania braziliensis 2903 promastigotes; summary of the method: as §1
Leishmania donovani = experiment: Antileishmanial activity against Leishmania donovani PP75 promastigotes; summary of the method: as §1
Trypanosoma cruzi = experiment: Antitrypanosomal activity against Trypanosoma cruzi Tulahuen
Plasmodium falciparum = experiment: Antiplasmodial activity against chloroquine-sensitive Plasmodium falciparum F32-Tanzania
Summary of the method: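 Culture per Trager and Jensen on glucose-enriched RPMI 1640 with 10% human serum at 37 °C. After 24 h, medium replaced with fresh medium containing compound at 0.1, 1 and 10 µg/mL, then incubated 48 h more. Blood smears on day 3; parasitemia compared with control. IC50 read graphically from concentration versus % inhibition. Chloroquine (0.1 µg/mL) positive control. Triplicate.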

Row | SMILES | IC50 (Leishmania amazonensis) [mg/L] | IC50 (Leishmania braziliensis) [mg/L] | IC50 (Leishmania donovani) [mg/L] | IC50 (Trypanosoma cruzi) [mg/L] | IC50 (Plasmodium falciparum) [mg/L]
1 | CC(C)=CCc1cc(C(=O)O)cc(CC=C(C)C)c1O | 45.3 (≈ 165 µM) | 34.1 (≈ 124 µM) | 40 (≈ 146 µM) | > 20 | > 10
2 | COC(=O)c1cc(O)c(O)c(CC=C(C)C)c1 | 18.2 (≈ 77 µM) | 13.8 (≈ 58.4 µM) | 18.5 (≈ 78.3 µM) | 18.5 (≈ 78.3 µM) | 4.1 (≈ 17.4 µM)
3 | COC(=O)c1ccc(O)c(CC=C(C)C)c1 | 74.4 (≈ 338 µM) | 74.4 (≈ 338 µM) | 62.5 (≈ 284 µM) | > 20 | 2.8 (≈ 12.7 µM)
4 | C=C(C)C(O)Cc1cc(C(=O)O)cc(CC=C(C)C)c1O (racemic) | 67.6 (≈ 233 µM) | 67.6 (≈ 233 µM) | 67.3 (≈ 232 µM) | > 20 | > 10

The remaining lines, values ahead:

Row | IC50 (Leishmania amazonensis) [mg/L] | IC50 (Leishmania braziliensis) [mg/L] | IC50 (Leishmania donovani) [mg/L] | IC50 (Trypanosoma cruzi) [mg/L] | IC50 (Plasmodium falciparum) [mg/L] | SMILES
5 | > 100 | 78.8 (≈ 259 µM) | > 100 | > 20 | > 10 | COc1c(/C=C/C(C)(C)O)cc(C(=O)O)cc1CC=C(C)C
6 | 89.5 (≈ 355 µM) | 81.9 (≈ 325 µM) | 81.9 (≈ 325 µM) | 16.4 (≈ 65 µM) | > 10 | C=C(C)C(O)Cc1cc(C(=O)OC)cc(O)c1O (racemic)
7 | 78.2 (≈ 331 µM) | 74.4 (≈ 315 µM) | 86.9 (≈ 368 µM) | 15.6 (≈ 66 µM) | 10 (≈ 42.3 µM) | C=C(C)C(O)Cc1cc(C(=O)OC)ccc1O (stereo not given)
